# A selection: hits, their analogues and other compounds. The true share with any hit is near 4.1%.
# RGS4 pot: potentiators or activators of RGS4 | HEK293 M3R/inducible RGS4, carbachol calcium flux Fluo4; hits give low values | B-score at 10 µM | 0.92% of 310,000 active | AID 463111;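 active = B-score of the integrated calcium signal more than 4 SD below the library mean, with starting fluorescence not abnormally high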;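 also: negative B-score means reduced calcium response which marks RGS4 activation or potentiation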
#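 Assay system: HEK293 FlpIn-TREx cells, stable M3R, doxycycline-inducible RGS4 / Probe or stimulus: carbachol, ECmax concentration / Times: overnight RGS4 induction, 30 min dye load 37 °C, 20 min compound RT / Signal: kinetic calcium fluorescence imaging with Fluo4-AM dye, 2 µM / Measure: Agonist-evoked peak-minus-minimum fluorescence over baseline, integrated ratio, B score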
# RGS4 block: inhibitors of human RGS4 | B-score at 10 µM | P49798 | HEK293 M3R/RGS4 inducible, Fluo-4 calcium flux; hits give high values; triggered by carbachol at its EC20 | 0.45% of 310,000 active | AID 463165;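 active = B-score, a plate-corrected calcium signal, over three deviations above library mean, with baseline fluorescence within five deviations of library mean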;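 also: RGS4 expression induced by doxycycline in cells with stable M3 receptor; B-score is computed from the integrated fluorescence ratio over baseline after carbachol; higher B-score means a larger calcium signal and so more RGS4 inhibition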
# Target sequence (P49798 whole entry, looked up): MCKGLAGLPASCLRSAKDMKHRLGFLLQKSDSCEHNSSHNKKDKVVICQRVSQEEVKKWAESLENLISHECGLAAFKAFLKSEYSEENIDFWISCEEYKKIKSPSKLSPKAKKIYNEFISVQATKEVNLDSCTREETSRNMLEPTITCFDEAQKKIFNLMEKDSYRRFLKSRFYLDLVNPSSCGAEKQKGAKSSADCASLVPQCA
# MrgX1 antag: antagonists of human MrgX1 receptor; 1.3% of 310,000 active; Q96LB2; B-score at 10 µM; MRGX1-HEK293 calcium flux, Fluo-4, BAM8-22 antagonism; hits give low values;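 active = calcium-response B-score plate-corrected more than 3 library SD below zero, starting fluorescence within 5 deviations, no agonist response on first addition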;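 also: peak minus trough fluorescence over baseline after final BAM8-22 challenge near maximal dose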
# Target sequence (Q96LB2 whole entry, looked up): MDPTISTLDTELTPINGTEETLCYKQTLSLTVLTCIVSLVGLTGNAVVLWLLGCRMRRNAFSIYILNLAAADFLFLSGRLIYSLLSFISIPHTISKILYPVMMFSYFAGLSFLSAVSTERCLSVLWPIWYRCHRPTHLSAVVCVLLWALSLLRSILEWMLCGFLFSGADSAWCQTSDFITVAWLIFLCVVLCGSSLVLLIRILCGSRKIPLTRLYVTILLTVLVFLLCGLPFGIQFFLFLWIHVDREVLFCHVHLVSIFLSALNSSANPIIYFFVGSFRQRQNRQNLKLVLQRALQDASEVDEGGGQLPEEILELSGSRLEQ
# Kir21 block: inhibitors of mouse Kir2.1 inward-rectifier potassium channel; P35561; B-score at 10 µM; 0.85% of 310,000 active; HEK293-Kir2.1, FluxOR thallium flux fluorescence; hits give low values;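 active = fluorescence ratio B-score at or below minus 3 SD of library scores, with starting-brightness B-score within 2 SD, cut at about -4.2 in these data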;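 also: channel flux triggered by added potassium and thallium sulfate stimulus; B-score of peak minus minimum fluorescence over baseline after thallium stimulus; more negative B-score means stronger Kir2.1 block with less thallium influx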
# MrgX1 PAM: allosterically activates human MrgX1 receptor signaling. Q96LB2. MrgX1-HEK293, Fluo-4 calcium flux, FDSS; hits give high values. B-score at 10 µM. 0.63% of 310,000 active. AID 588675;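 active = plate-corrected calcium response at least 3 library SD above typical, normal starting fluorescence, not activating the receptor alone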;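 also: compound read alongside a low EC10 to EC30 dose of BAM8-22 agonist; peak minus trough fluorescence over baseline measured at the second addition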
# MrgX1 agonist: human MrgX1 receptor agonism, primary screen | MrgX1-HEK293 cells, Fluo-4 calcium fluorescence, agonist mode; hits give high values | B-score at 10 µM | 0.44% of 310,000 active;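 active = calcium response B-score plate-corrected fluorescence ratio at least 3 library SD, with starting fluorescence B-score inside 5 SD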
#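 Test system: HEK293 cells stably expressing human MrgX1 receptor; amount: 15,000 cells per well; doses: compound delivered in addition one of three; times: overnight plating before 1 h dye loading; detection: Fluo-4 NW calcium-flux fluorescence, kinetic read; read-out basis: B-scored fluorescence response ratio; controls: positive and negative controls per plate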
# RGS4 act valid: confirmation of RGS4 activators; shares compounds with RGS4 pot; HEK293 M3R/RGS4 inducible, carbachol calcium flux Fluo4; inhibition, % at 10 µM; 89% of 1,100 active; AID 602282;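 active = inhibition above 3 SD of the buffer control wells, cut at about 41% in these data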;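 also: signal is the integrated peak-minus-minimum Fluo4 fluorescence over baseline ratio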
# RGS4 act ctr: RGS4 activator counter-screen hit in non-induced cells. inhibition, % at 10 µM. shares compounds with RGS4 pot. HEK293 M3R non-induced RGS4, Fluo4 calcium flux; after carbachol challenge at its EC90. 82% of 1,100 active;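 active = inhibition exceeding 3 SD of buffer-only control wells, cut at about 26% in these data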;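 also: percent drop in integrated peak-minus-baseline over baseline Fluo4 ratio after carbachol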
# RGS4 inh valid: RGS4 inhibitor validation | shares compounds with RGS4 block | HEK293 M3R/RGS4, carbachol calcium Fluo-4 fluorescence; carbachol added at its EC20; 0 = buffer wells, 100 = carbachol control | calcium response, % at 10 µM | 65% of 1,700 active;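 active = duplicate-averaged calcium response above the buffer-only control mean plus 5 SD of those controls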;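 also: integrated fluorescence ratio F max minus min over baseline F0; higher response in RGS4-induced cells means RGS4 inhibition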
# M3R Ca ctr: checks RGS4 inhibitor effects in non-induced HEK293 M3R cells | 20% of 1,900 active | shares compounds with RGS4 block | activity (percent), % at 10 µM | AID 493000 | carbachol calcium Fluo-4; submaximal (EC20) carbachol stimulus; buffer wells 0%, carbachol control wells 100%; call rule not given here;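 also: RGS4 induction absent so cells express M3R without RGS4; higher means more calcium signal and flags a non-specific hit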
# RGS4 inh ctr2: signal in non-induced cells without carbachol, RGS4 inhibitor counter-screen; shares compounds with RGS4 block; HEK293 M3R/RGS4 non-induced, Fluo-4 calcium, no carbachol; normalised: buffer wells 0%, carbachol wells 100%; calcium response (agonist-mode artifact), % at 10 µM; 22% of 1,900 active; AID 493001;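 active = duplicate-averaged calcium rise in uninduced cells above buffer wells' mean plus 5 SD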
# MrgX1 antag conf: confirmation of human MrgX1 receptor antagonists. 19% of 2,300 active. shares compounds with MrgX1 antag. remaining BAM8-22 calcium response % of control (hits give low values), % at 10 µM. MrgX1-HEK293, BAM8-22 calcium flux, Fluo-4; hits give low values;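 active = remaining agonist calcium response no higher than 100% minus 3 SD of agonist-only control wells, with starting fluorescence near control levels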;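 also: agonist BAM8-22 given at a near maximal EC90 to ECmax level; peak minus minimum fluorescence divided by baseline after agonist addition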
# HEK293 Ca flux: MrgX1 antagonist counter-screen hit in parental HEK293 cells | shares compounds with MrgX1 antag | Fluo-4 calcium fluorescence, FDSS | fluorescence ratio F(max-min)/F0 at 10 µM | 2% of 4,000 active | AID 624111;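 active = duplicate-averaged calcium fluorescence ratio at least three times the standard deviation of buffer wells, a nonspecific response in parental cells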
# HEK293 Ca counter: counter-screen for MrgX1 allosteric activators: effect in parental HEK293 cells; shares compounds with MrgX1 antag; parental HEK293 calcium flux, Fluo-4 fluorescence ratio; hits give high values; fluorescence ratio F(max-min)/F0 at 10 µM; 0.4% of 4,000 active; AID 624114;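 active = calcium fluorescence ratio, averaged over duplicates, at least 3 SD of the buffer-well ratio, meaning a nonspecific response in receptor-free cells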;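 also: untransfected parental HEK293 lacking MrgX1 used as counterscreen for MrgX1 allosteric activators; fluorescence change taken during the second addition on a kinetic imager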
# HEK293 Ca cntr2: activity in parental HEK293 cells lacking MrgX1 receptor | shares compounds with MrgX1 antag | Fluo-4 calcium fluorescence (FDSS); hits give high values | fluorescence ratio F(max-min)/F0 at 10 µM | 8.7% of 4,000 active;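 active = calcium fluorescence ratio at least three times the spread of buffer wells, meaning a non-specific response in parental cells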
# An asterisk follows results filed as active; i = inactive; / = no result shown.
SMILES,RGS4 pot,RGS4 block,MrgX1 antag,Kir21 block,MrgX1 PAM,MrgX1 agonist,RGS4 inh valid,M3R Ca ctr,RGS4 inh ctr2,others
O=C(Nc1cccc(Cl)c1)OC1CN2CCC1CC2 (stereo not given),i,i,i,-0.79,i,i,/,/,/,
O=C1NC(=O)N(c2ccccc2)C(=O)/C1=C\C=C\c1ccccc1,i,16*,i,1.5,i,i,114%*,31%*,24%*,
CCN1CCN(Cc2ccc(C)cc2)CC1,i,i,i,1.9,i,i,/,/,/,
COCCNC(=O)c1ccc(N2CC3CC(C2)c2cccc(=O)n2C3)c([N+](=O)[O-])c1 (stereo not given),i,i,i,0.24,i,i,/,/,/,
COc1ccc2[nH]c(C)c(CCNCc3cc(OC)c(OC)c(OC)c3)c2c1,i,i,i,-0.01,i,i,/,/,/,
O=C1NC(=S)N(c2ccccc2F)C(=O)/C1=C\c1cccs1,i,9.5*,i,1.1,i,i,34%*,i,i,
Cc1ccc(N2C(=O)NC(=O)/C(=C/C=C/c3ccco3)C2=O)cc1,i,i,i,0.26,i,i,i,i,16%*,
COc1ccc(CCn2c(O)c(/C=N/N3CCOCC3)c(=O)[nH]c2=O)cc1OC,i,i,i,-0.21,i,i,/,/,/,
O=C(Cn1ncc2ccccc21)N1CCC2(CC1)OCCO2,i,i,i,1.1,i,i,/,/,/,
CN1CCc2cc3c(c4c2C1Cc1ccccc1-4)OCO3 (stereo not given),-7.8*,i,-6.6*,-1.5,i,i,/,/,/,RGS4 act valid=0;RGS4 act ctr=0;MrgX1 antag conf=i;HEK293 Ca flux=i;HEK293 Ca counter=i;HEK293 Ca cntr2=i
CN1CCN(Cc2ccc3ccccc3c2)CC1,i,i,i,0.63,i,i,/,/,/,
CN1C(=O)C(=Cc2ccc(-c3cccc(Cl)c3)o2)C(=O)N(C)C1=O,i,5*,i,-0.82,i,i,22%*,34%*,52%*,
O=C1NC(=O)N(Cc2ccc(F)cc2)C(=O)/C1=C\C=C\c1ccco1,i,12*,i,-0.47,8.3*,i,10%*,i,12%*,

# Assay outcomes from PubChem BioAssay.
